# In ChEMBL document CHEMBL3044653, “Synthesis and herbicidal activity of 2-(substituted phenoxyacetoxy)alkyl-5,5-dimethyl-1,3,2-dioxaphosphinan-2-one” (J Agric Food Chem, 2012):
# Assays:
# Ipomoea nil [1] = assay: Post-emergence herbicidal activity against Ipomoea nil (Japanese morning glory) assessed as inhibition at 150 g/hectare by green house assay; format: functional
# Setaria viridis [2] = assay: Post-emergence herbicidal activity against Setaria viridis (green foxtail) assessed as inhibition at 37.5 g/hectare treated at one-leaf stage by green house assay; format: functional
# How it was run: (§1)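 Monocot weeds were sprayed postemergence in the greenhouse at the one-leaf stage with diluted formulation solutions. Primary dose was 150 g ai/ha, with follow-up doses of 75 and 37.5 g ai/ha for selected compounds. Activity is scored as percent herbicidal damage compared with an untreated control.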
# Glycine max = assay: Toxicity in Glycine max (soybean) plant assessed as inhibition at 150 g/hectare; format: organism-based; conditions: in vivo
# How it was run: (§2)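 For crop selectivity, conventional crop varieties were planted in 12 cm diameter plots and given a postemergence treatment at 150 g ai/ha. Injury was scored as percent inhibition, with 0–10% classed as safe to the crop.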
# Setaria viridis [3] = assay: Post-emergence herbicidal activity against Setaria viridis (green foxtail) assessed as inhibition at 75 g/hectare treated at one-leaf stage by green house assay; format: functional; how it was run: as §1
# Gossypium hirsutum = assay: Toxicity in Gossypium hirsutum (cotton) plant assessed as inhibition at 150 g/hectare; format: organism-based; conditions: in vivo; how it was run: as §2
# Amaranthus retroflexus [4] = assay: Post-emergence herbicidal activity against Amaranthus retroflexus assessed as inhibition at 75 g/hectare by green house assay; format: functional
# Pontederia vaginalis [5] = assay: Post-emergence herbicidal activity against Monochoria vaginalis assessed as inhibition at 150 g/hectare by green house assay; format: functional
# [6] = test system: Brassica rapa subsp. chinensis; assay: Post-emergence herbicidal activity against Brassica rapa subsp. chinensis assessed as inhibition at 150 g/hectare by green house assay; format: functional
# Pontederia vaginalis [7] = assay: Post-emergence herbicidal activity against Monochoria vaginalis assessed as inhibition at 75 g/hectare by green house assay; format: functional
# Echinochloa crus-galli [8] = assay: Post-emergence herbicidal activity against Echinochloa crus-galli (barnyard grass) assessed as inhibition at 75 g/hectare treated at one-leaf stage by green house assay; format: functional; how it was run: as §1
# Echinochloa crus-galli [9] = assay: Post-emergence herbicidal activity against Echinochloa crus-galli (barnyard grass) assessed as inhibition at 37.5 g/hectare treated at one-leaf stage by green house assay; format: functional; how it was run: as §1
# Triticum aestivum = assay: Toxicity in Triticum aestivum (wheat) plant assessed as inhibition at 150 g/hectare; format: organism-based; conditions: in vivo; how it was run: as §2
# Brassica oleracea [10] = assay: Post-emergence herbicidal activity against Brassica oleracea assessed as inhibition at 150 g/hectare by green house assay; format: functional
# Abutilon theophrasti = assay: Post-emergence herbicidal activity against Abutilon theophrasti (velvetleaf) assessed as inhibition at 150 g/hectare treated at two-leaf stage by green house assay; format: functional
# How it was run: (§3)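 Greenhouse postemergence spray of diluted formulation solutions onto broadleaf weeds at the two-leaf stage. Primary screen at 150 g ai/ha, with selected compounds retested at 75 and 37.5 g ai/ha. Abutilon was tested at 150 g ai/ha only. Read-out is percent herbicidal damage relative to an untreated control.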
# Eclipta prostrata [11] = assay: Post-emergence herbicidal activity against Eclipta prostrata assessed as inhibition at 75 g/hectare treated at two-leaf stage by green house assay; format: functional; how it was run: as §3
# Brassica oleracea [12] = assay: Post-emergence herbicidal activity against Brassica oleracea assessed as inhibition at 75 g/hectare by green house assay; format: functional
# Ammannia baccifera [13] = assay: Post-emergence herbicidal activity against Ammannia baccifera assessed as inhibition at 75 g/hectare by green house assay; format: functional
# Setaria viridis [14] = assay: Post-emergence herbicidal activity against Setaria viridis (green foxtail) assessed as inhibition at 150 g/hectare treated at one-leaf stage by green house assay; format: functional; how it was run: as §1
# Brassica juncea [15] = assay: Post-emergence herbicidal activity against Brassica juncea assessed as inhibition at 75 g/hectare treated at two-leaf stage by green house assay; format: functional; how it was run: as §3
# Echinochloa crus-galli [16] = assay: Post-emergence herbicidal activity against Echinochloa crus-galli (barnyard grass) assessed as inhibition at 150 g/hectare treated at one-leaf stage by green house assay; format: functional; how it was run: as §1
# Zea mays = assay: Toxicity in Zea mays (maize) plant assessed as inhibition at 150 g/hectare; format: organism-based; conditions: in vivo; how it was run: as §2
# Brassica juncea [17] = assay: Post-emergence herbicidal activity against Brassica juncea assessed as inhibition at 75 g/hectare by green house assay; format: functional
# Ammannia baccifera [18] = assay: Post-emergence herbicidal activity against Ammannia baccifera assessed as inhibition at 150 g/hectare by green house assay; format: functional
# Digitaria sanguinalis [19] = assay: Post-emergence herbicidal activity against Digitaria sanguinalis (hairy crabgrass) assessed as inhibition at 37.5 g/hectare treated at one-leaf stage by green house assay; format: functional; how it was run: as §1
# Chenopodium album [20] = assay: Post-emergence herbicidal activity against Chenopodium album assessed as inhibition at 150 g/hectare by green house assay; format: functional
# Ipomoea nil [21] = assay: Post-emergence herbicidal activity against Ipomoea nil (Japanese morning glory) assessed as inhibition at 75 g/hectare by green house assay; format: functional
# Brassica napus = assay: Toxicity in Brassica napus (oilseed rape) assessed as inhibition at 150 g/hectare; format: functional; how it was run: as §2
# [22] = test system: Brassica rapa subsp. chinensis; assay: Post-emergence herbicidal activity against Brassica rapa subsp. chinensis assessed as inhibition at 75 g/hectare by green house assay; format: functional
# Digitaria sanguinalis [23] = assay: Post-emergence herbicidal activity against Digitaria sanguinalis (hairy crabgrass) assessed as inhibition at 75 g/hectare treated at one-leaf stage by green house assay; format: functional; how it was run: as §1
# Amaranthus retroflexus [24] = assay: Post-emergence herbicidal activity against Amaranthus retroflexus assessed as inhibition at 150 g/hectare treated at two-leaf stage by green house assay; format: functional; how it was run: as §3
# Chenopodium album [25] = assay: Post-emergence herbicidal activity against Chenopodium album assessed as inhibition at 75 g/hectare by green house assay; format: functional
# Radish [26] = assay: Post-emergence herbicidal activity against Raphanus sativus (radish) assessed as inhibition at 75 g/hectare by green house assay; format: functional
# Radish [27] = assay: Post-emergence herbicidal activity against Raphanus sativus (radish) assessed as inhibition at 150 g/hectare by green house assay; format: functional
# Digitaria sanguinalis [28] = assay: Post-emergence herbicidal activity against Digitaria sanguinalis (hairy crabgrass) assessed as inhibition at 150 g/hectare treated at one-leaf stage by green house assay; format: functional; how it was run: as §1
# [29] = test system: Brassica rapa subsp. oleifera; assay: Post-emergence herbicidal activity against Brassica rapa subsp. oleifera assessed as inhibition at 75 g/hectare by green house assay; format: functional
# Amaranthus retroflexus [30] = assay: Post-emergence herbicidal activity against Amaranthus retroflexus assessed as inhibition at 75 g/hectare treated at two-leaf stage by green house assay; format: functional; how it was run: as §3
# Eclipta prostrata [31] = assay: Post-emergence herbicidal activity against Eclipta prostrata assessed as inhibition at 150 g/hectare treated at two-leaf stage by green house assay; format: functional; how it was run: as §3
# Brassica juncea [32] = assay: Post-emergence herbicidal activity against Brassica juncea assessed as inhibition at 37.5 g/hectare treated at two-leaf stage by green house assay; format: functional; how it was run: as §3
# Eclipta prostrata [33] = assay: Post-emergence herbicidal activity against Eclipta prostrata assessed as inhibition at 37.5 g/hectare treated at two-leaf stage by green house assay; format: functional; how it was run: as §3
# Brassica juncea [34] = assay: Post-emergence herbicidal activity against Brassica juncea assessed as inhibition at 150 g/hectare treated at two-leaf stage by green house assay; format: functional; how it was run: as §3
# Oryza sativa = assay: Toxicity in Oryza sativa (rice) plant assessed as inhibition at 150 g/hectare; format: organism-based; conditions: in vivo; how it was run: as §2
# [35] = test system: Brassica rapa subsp. oleifera; assay: Post-emergence herbicidal activity against Brassica rapa subsp. oleifera assessed as inhibition at 150 g/hectare by green house assay; format: functional
# Amaranthus retroflexus [36] = assay: Post-emergence herbicidal activity against Amaranthus retroflexus assessed as inhibition at 37.5 g/hectare treated at two-leaf stage by green house assay; format: functional; how it was run: as §3
# Brassica juncea [37] = assay: Post-emergence herbicidal activity against Brassica juncea assessed as inhibition at 150 g/hectare by green house assay; format: functional
# Amaranthus retroflexus [38] = assay: Post-emergence herbicidal activity against Amaranthus retroflexus assessed as inhibition at 150 g/hectare by green house assay; format: functional
compound,measurement,setting,value
CC1(C)COP(=O)(C(OC(=O)COc2ccc(Cl)cc2Cl)c2ccco2)OC1 (stereo not given),inhibition at 150 g/ha,Ipomoea nil [1],100%
same,inhibition at 37.5 g/ha,Setaria viridis [2],0%
same,inhibition (INH),Glycine max,30%
same,inhibition at 75 g/ha,Setaria viridis [3],0%
same,inhibition (INH),Gossypium hirsutum,30%
same,inhibition at 75 g/ha,Amaranthus retroflexus [4],70%
same,inhibition at 150 g/ha,Pontederia vaginalis [5],100%
same,inhibition at 150 g/ha,[6],80%
same,inhibition at 75 g/ha,Pontederia vaginalis [7],100%
same,inhibition at 75 g/ha,Echinochloa crus-galli [8],0%
same,inhibition at 37.5 g/ha,Echinochloa crus-galli [9],0%
same,inhibition (INH),Triticum aestivum,10%
same,inhibition at 150 g/ha,Brassica oleracea [10],85%
same,inhibition at 150 g/ha,Abutilon theophrasti,90%
same,inhibition at 75 g/ha,Eclipta prostrata [11],62%
same,inhibition at 75 g/ha,Brassica oleracea [12],80%
same,inhibition at 75 g/ha,Ammannia baccifera [13],100%
same,inhibition at 150 g/ha,Setaria viridis [14],30%
same,inhibition at 75 g/ha,Brassica juncea [15],90%
same,inhibition at 150 g/ha,Echinochloa crus-galli [16],30%
same,inhibition (INH),Zea mays,0%
same,inhibition at 75 g/ha,Brassica juncea [17],90%
same,inhibition at 150 g/ha,Ammannia baccifera [18],100%
same,inhibition at 37.5 g/ha,Digitaria sanguinalis [19],0%
same,inhibition at 150 g/ha,Chenopodium album [20],80%
same,inhibition at 75 g/ha,Ipomoea nil [21],100%
same,inhibition at 150 g/ha,Brassica napus,40%
same,inhibition at 75 g/ha,[22],70%
same,inhibition at 75 g/ha,Digitaria sanguinalis [23],0%
same,inhibition at 150 g/ha,Amaranthus retroflexus [24],80%
same,inhibition at 75 g/ha,Chenopodium album [25],70%
same,inhibition at 75 g/ha,Radish [26],80%
same,inhibition at 150 g/ha,Radish [27],85%
same,inhibition at 150 g/ha,Digitaria sanguinalis [28],40%
same,inhibition at 75 g/ha,[29],80%
same,inhibition at 75 g/ha,Amaranthus retroflexus [30],70%
same,inhibition at 150 g/ha,Eclipta prostrata [31],80%
same,inhibition at 37.5 g/ha,Brassica juncea [32],85%
same,inhibition at 37.5 g/ha,Eclipta prostrata [33],60%
same,inhibition at 150 g/ha,Brassica juncea [34],95%
same,inhibition (INH),Oryza sativa,40%
same,inhibition at 150 g/ha,[35],95%
same,inhibition at 37.5 g/ha,Amaranthus retroflexus [36],50%
same,inhibition at 150 g/ha,Brassica juncea [37],95%
same,inhibition at 150 g/ha,Amaranthus retroflexus [38],80%
